From ChEMBL document CHEMBL1154046, “Synthesis of some urea and thiourea derivatives of 3-phenyl/ethyl-2-thioxo-2,3-dihydrothiazolo[4,5-d]pyrimidine and their antagonistic effects on haloperidol-induced catalepsy and oxidative stress in mice” (2009) come the findings set out here.

Test [1] has as its system Mus musculus. Nature of the test: Inhibition of haloperidol-induced catalepsy in Swiss albino mouse assessed as time elapsed until release of forepaw from bar at 100 mg/kg, […] 30 min prior to haloperidol challenge measured after 120 mins by bar test. The class given is functional. The note with it: route intraperitoneal, in the assay text read “ip” for “po”. Put shortly:
(§1)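 Adult male pathogen-free Swiss albino mice (18–25 g), n = 5 per group, each used once. Compounds at 100 mg/kg i.p. were given as a suspension in 0.5% gum acacia 30 min before haloperidol 5 mg/kg i.p. Forepaws were placed on a horizontal bar 9 cm high, and descent time was recorded every 30 min for 3 h. Testing ran at 23 ± 1 °C under 20 lux. Values are mean ± S.E.M.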

Test [2] relates to Mus musculus. As to the kind of experiment: Inhibition of haloperidol-induced catalepsy in Swiss albino mouse assessed as time elapsed until release of forepaw from bar at 100 mg/kg, […] 30 min prior to haloperidol challenge measured after 30 mins by bar test. The class given is functional. The note with it: route intraperitoneal, in the assay text read “ip” for “po”. In outline: as §1

Test [3] concerns Mus musculus. As to the kind of experiment: Inhibition of haloperidol-induced catalepsy in Swiss albino mouse assessed as time elapsed until release of forepaw from bar at 100 mg/kg, […] 30 min prior to haloperidol challenge measured after 150 mins by bar test. It counts as functional. Particulars: route intraperitoneal, in the assay text read “ip” for “po”. In outline:
as §1

The subject of test [4] is Mus musculus. As to the kind of experiment: Inhibition of haloperidol-induced catalepsy in Swiss albino mouse at 100 mg/kg, […] 30 min prior to haloperidol challenge by bar test relative to haloperidol control. It counts as functional. The note with it: route intraperitoneal, in the assay text read “ip” for “po”. Put shortly:
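Mice received compound at 100 mg/kg i.p. (in 0.5% gum acacia) 30 min before haloperidol 5 mg/kg i.p., n = 5. The bar test was run every 30 min over 3 h, and descent times were summed as CDT [3 h]. Haloperidol CDT minus vehicle CDT was set as 100% catalepsy, and % inhibition was calculated against it.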

Test [5] has as its system Brain. Nature of the test: Antioxidant activity against lipid peroxidation in haloperidol-stimulated Swiss albino mouse brain assessed as malonaldehyde level per mg of protein by lipid peroxidation assay (Rvb= 5.521 +/- 0.23 nmol). The class given is functional, tissue-based. In outline: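 Compound was given 30 min before haloperidol 5 mg/kg i.p. Brain was homogenized in 50 mM Tris-HCl pH 7.4. Homogenate was mixed with SDS, acetic acid and 0.8% TBA, heated 1 h at 95 °C, and extracted into n-butanol/pyridine (15:1). Upper-layer A532 was converted to MDA using ε 1.56 × 10⁵, and protein was measured by Lowry. Results are nmol MDA/mg protein, n = 5.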

Test [6] deals with Mus musculus. Nature of the test: Inhibition of haloperidol-induced catalepsy in Swiss albino mouse assessed as time elapsed until release of forepaw from bar at 100 mg/kg, […] 30 min prior to haloperidol challenge measured after 180 mins by bar test. The class given is functional. The note with it: route intraperitoneal, in the assay text read “ip” for “po”. In outline:
as §1

The subject of test [7] is Brain. As to the kind of experiment: Antioxidant activity in haloperidol-stimulated Swiss albino mouse brain assessed as oxidized glutathione peroxidase level per g of protein (Rvb= 0.765+/- 0.13 U). The class given is functional.
The test system of test [8] is Mus musculus. Nature of the test: Inhibition of haloperidol-induced catalepsy in Swiss albino mouse assessed as time elapsed until release of forepaw from bar at 100 mg/kg, […] 30 min prior to haloperidol challenge measured after 90 mins by bar test. It counts as functional. The note with it: route intraperitoneal, in the assay text read “ip” for “po”. In outline:
as §1

Test [9] has as its system Brain. As to the kind of experiment: Antioxidant activity in haloperidol-stimulated Swiss albino mouse brain assessed as superoxide dismutase level per mg of protein (Rvb= 0.941+/- 0.15 U). The class given is functional.
The subject of test [10] is Mus musculus. As to the kind of experiment: Inhibition of haloperidol-induced catalepsy in Swiss albino mouse assessed as time elapsed until release of forepaw from bar at 100 mg/kg, […] 30 min prior to haloperidol challenge measured after 60 mins by bar test. The note with it: route intraperitoneal, in the assay text read “ip” for “po”. It counts as functional. Put shortly:
as §1

Test [11] deals with Brain. As to the kind of experiment: Antioxidant activity against GSH in haloperidol-stimulated Swiss albino mouse brain assessed as reduced glutathione level per gm of tissue (Rvb= 6.753 +/- 0.15 ug). It counts as functional.

Take `CCn1c(=S)sc2c(NC(=S)Nc3ccccc3OC)ncnc21`: the catalepsy descent time is 1.25 min in [1] and 0.883 min in test [8]. The descent time in [2] was found to be 0.3 min. The Time to forepaw release from bar in test [3] was determined as 1.62 min. In addition, in test [4], the inhibition (INH) amounted to 23.7%. In addition, the Activity in test [5] was 3.12 nmol; in test [7], 1.331 U; in [9] it was 1.866 U; in [11], 11.672 µg. Further, in test [6], the Catalepsy duration (time to release forepaw from bar) came out at 2.4 min. The Catalepsy time (forepaw descent time) in [10] turned out to be 0.25 min.
Consider `COc1ccccc1NC(=O)Nc1ncnc2c1sc(=S)n2-c1ccccc1`, for which the catalepsy descent time in [1] was 1.48 min; in [8] it was 0.95 min. Further, the descent time in test [2] was determined as 0.433 min. The Time to forepaw release from bar in [3] is 1.38 min. The same molecule showed an inhibition (INH) in [4] of 23.4%. For the same molecule, the Activity turned out to be 3.2 nmol in test [5], 1.134 U in test [7], 1.992 U in test [9] and 14.362 µg in test [11]. Besides, the Catalepsy duration (time to release forepaw from bar) in test [6] came out at 1.57 min. The Catalepsy time (forepaw descent time) in test [10] stood at 0.817 min.
Take `CCn1c(=S)sc2c(NC(=O)Nc3ccc(Cl)cc3)ncnc21`: the catalepsy descent time amounted to 2.53 min in [1] and 2.72 min in test [8]. The descent time in test [2] turned out to be 1.07 min. Also, the Time to forepaw release from bar in test [3] worked out at 3.77 min. Moreover, the inhibition (INH) in test [4] was determined as 64.1%. In addition, the Catalepsy duration (time to release forepaw from bar) in [6] came out at 4.12 min. In [10], the Catalepsy time (forepaw descent time) is 2.88 min.
Turning to `O=C(Nc1ccccc1Cl)Nc1ncnc2c1sc(=S)n2-c1ccccc1`, the catalepsy descent time amounted to 2.78 min in test [1] and 2.4 min in test [8]. Besides, the descent time in [2] is 1.27 min. The Time to forepaw release from bar in test [3] is 2.92 min. This molecule also showed an inhibition (INH) in test [4] of 53%. Also, in [6], the Catalepsy duration (time to release forepaw from bar) worked out at 2.9 min. The Catalepsy time (forepaw descent time) in test [10] stood at 1.97 min.
As to `S=C(Nc1ccc(Cl)cc1)Nc1ncnc2c1sc(=S)n2-c1ccccc1`, the catalepsy descent time came to 2.8 min in test [1] and 2.55 min in test [8]. For the same molecule, in test [2], the descent time came to 0.967 min. The Time to forepaw release from bar in test [3] amounted to 3.48 min. Further, the inhibition (INH) in [4] was determined as 62.6%. For the same molecule, the Catalepsy duration (time to release forepaw from bar) in [6] came out at 4.47 min. Moreover, the Catalepsy time (forepaw descent time) in test [10] is 2.45 min.
On to `CCn1c(=S)sc2c(NC(=O)Nc3ccccc3OC)ncnc21`, for which the catalepsy descent time in test [1] is 1.5 min; in test [8], 0.667 min. Besides, the descent time in [2] worked out at 0.583 min. In test [3], the Time to forepaw release from bar was determined as 2.25 min. The inhibition (INH) in [4] is 29.3%. In addition, the Activity in test [5] is 2.81 nmol; in test [7], 1.54 U; in test [9], 1.81 U; in test [11], 14 µg. Also, the Catalepsy duration (time to release forepaw from bar) in test [6] amounted to 2.62 min. The Catalepsy time (forepaw descent time) in test [10] is 0.517 min.
With `Fc1ccc(NC(=S)Nc2ncnc3c2sc(=S)n3-c2ccccc2)cc1`, the values for the catalepsy descent time in test [1] and in [8] were 3.25 min and 2.75 min, respectively. Further, the descent time in [2] came to 1.25 min. In addition, the Time to forepaw release from bar in test [3] is 3.63 min. In test [4], this molecule gave an inhibition (INH) of 61.3%. In test [6], the Catalepsy duration (time to release forepaw from bar) is 3.33 min. Further, in test [10], the Catalepsy time (forepaw descent time) was 2.15 min.
As to `CCn1c(=S)sc2c(NC(=S)Nc3ccc(OC)cc3)ncnc21`, the catalepsy descent time in test [1] was determined as 1.9 min; in test [8], 1.53 min. In addition, the descent time in test [2] is 0.433 min. Moreover, the Time to forepaw release from bar in test [3] was 2.1 min. This molecule also came in with an inhibition (INH) in [4] of 32.3%. Also, in test [6], the Catalepsy duration (time to release forepaw from bar) stood at 2.23 min. The Catalepsy time (forepaw descent time) in test [10] stood at 0.717 min.
With `COc1ccccc1NC(=S)Nc1ncnc2c1sc(=S)n2-c1ccccc1`, the catalepsy descent time in [1] turned out to be 1.8 min; in [8], 1.3 min. The descent time in test [2] was 0.417 min. Moreover, in [3], the Time to forepaw release from bar turned out to be 1.87 min. Moreover, the inhibition (INH) in test [4] worked out at 28.5%. The Activity is 2.75 nmol in test [5], 1.6 U in test [7], 2.35 U in test [9] and 14.2 µg in test [11]. In addition, in [6], the Catalepsy duration (time to release forepaw from bar) stood at 1.82 min. Moreover, the Catalepsy time (forepaw descent time) in [10] came out at 0.733 min.
For `O=C(Nc1ccc(F)cc1)Nc1ncnc2c1sc(=S)n2-c1ccccc1`, the catalepsy descent time came to 2.63 min in test [1] and 1.92 min in test [8]. Further, the descent time in test [2] is 1.42 min. Besides, the Time to forepaw release from bar in test [3] amounted to 2.55 min. This molecule displayed an inhibition (INH) in test [4] of 52.9%. Also, the Catalepsy duration (time to release forepaw from bar) in test [6] was 3.8 min. Moreover, in test [10], the Catalepsy time (forepaw descent time) was 1.9 min.
